This note sets out measurements from ChEMBL document CHEMBL1140249, “Inhibitors of the inducible microsomal prostaglandin E2 synthase (mPGES-1) derived from MK-886” (Bioorg Med Chem Lett, 2005).

Molecules are shown by their SMILES. Some results are limits rather than exact numbers.

The target in one assay is Prostaglandin E synthase (Homo sapiens, UniProt O14684). The experiment in a line: Inhibitory concentration against human prostaglandin E2 synthase (mPGES-1). The essentials: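 Microsomes from CHO cells expressing recombinant human mPGES-1, 5–10 lg protein/mL, preincubated with inhibitor 15 min. Reaction started with 1 µM PGH₂ and run 0.5 min, then stopped with 0.1 N HCl plus stannous chloride. PGE₂ measured by EIA. IC₅₀ from eight-point titrations.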
Prostaglandin E synthase, sequence (O14684 whole entry, looked up): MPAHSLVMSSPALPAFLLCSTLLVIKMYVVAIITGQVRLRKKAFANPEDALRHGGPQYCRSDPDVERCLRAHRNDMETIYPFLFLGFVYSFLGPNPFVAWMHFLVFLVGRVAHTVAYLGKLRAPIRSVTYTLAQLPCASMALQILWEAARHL
In general, IC50 refers to the concentration that gives 50% inhibition. Compound `COC(=O)C(C)(C)Cc1c(SC(C)(C)C)c2cc(C(C)C)ccc2n1Cc1ccc(Cl)cc1` had an IC50 of 7200 nM.

`CC(C)c1ccc2c(c1)c(-c1ccccc1)c(CC(C)(C)C(=O)O)n2Cc1ccc(Cl)cc1` gave an IC50 of 6400 nM.

With `CC(C)c1ccc2[nH]c(CC(C)(C)C(=O)O)c(SC(C)(C)C)c2c1`, the IC50 was more than 10000 nM.

For `Cc1c(CC(C)(C)C(=O)O)n(Cc2ccc(Cl)cc2)c2c(C(C)C)cccc12`, the IC50 came to 4300 nM.

`Cc1c(CC(C)(C)C(=O)O)n(Cc2ccc(Cl)cc2)c2ccc(-c3cccc(-c4ccccc4)c3)cc12` returned an IC50 of 160 nM.

`CC(C)c1ccc2c(c1)c(SC(C)(C)C)c(CC(C)(C)C(=O)ON)n2Cc1ccc(Cl)cc1` registered an IC50 of more than 10000 nM.

With `CC(C)c1ccc2c(c1)c(C(=O)CC(C)(C)C)c(CC(C)(C)C(=O)O)n2Cc1ccc(Cl)cc1`, 250 nM corresponded to half-maximal inhibition (IC50).

As to `CC(C)c1ccc2c(c1)c(SC(C)(C)C)c(CC(C)(C)C(=O)O)n2C`, the IC50 is more than 10000 nM.

Consider `Cc1c(CC(C)(C)C(=O)O)n(Cc2ccc(Cl)cc2)c2ccc(-c3ccc(-c4cccnc4)c(F)c3)cc12`, for which the IC50 came out at 12 nM.

On to `Cc1c(CC(C)(C)C(=O)O)n(Cc2ccc(Cl)cc2)c2ccc(-c3ccc(-c4cnccn4)c(F)c3)cc12`, for which it took 32 nM to reach half-maximal inhibition (IC50).

`Cc1c(CC(C)(C)C(=O)O)n(Cc2ccc(Cl)cc2)c2ccc(-c3ccccc3)cc12` displayed an IC50 of 600 nM.

Compound `Cc1c(CC(C)(C)C(=O)O)n(Cc2ccc(Cl)cc2)c2ccc(C(C)(C)C)cc12` had an IC50 of 330 nM.

In the case of `CC(C)c1ccc2c(c1)c(Oc1ccccc1)c(CC(C)(C)C(=O)O)n2Cc1ccc(Cl)cc1`, the midpoint of inhibition, the IC50, lay at 650 nM.

In turn, `Cc1ccc(-c2ccc(-c3ccc4c(c3)c(C)c(CC(C)(C)C(=O)O)n4Cc3ccc(Cl)cc3)cc2F)cc1` showed an IC50 of 31 nM.

With `Cc1cccc(-c2ccc(-c3ccc4c(c3)c(C)c(CC(C)(C)C(=O)O)n4Cc3ccc(Cl)cc3)cc2F)c1`, the IC50 is 33 nM.

As for `CC(C)c1ccc2c(c1)c(Cc1ccc(C(C)(C)C)cc1)c(CC(C)(C)C(=O)O)n2Cc1ccc(Cl)cc1`, the IC50 turned out to be 290 nM.

As to `Cc1c(CC(C)(C)C(=O)O)n(Cc2ccc(Cl)cc2)c2ccc(F)cc12`, the IC50 worked out at 2600 nM.

As to `Cc1c(CC(C)(C)C(=O)O)n(Cc2ccc(Cl)cc2)c2ccc(-c3ccc(-c4ccccc4)c(Cl)c3)cc12`, the IC50 is 22 nM.

`Cc1c(CC(C)(C)C(=O)O)n(Cc2ccc(Cl)cc2)c2ccc(-c3ccc(-c4ccccc4F)c(F)c3)cc12` gave an IC50 of 8 nM. Compared with the last compound, the IC50 is about 2.8-fold lower.

In turn, `Cc1c(CC(C)(C)C(=O)O)n(Cc2ccc(Cl)cc2)c2ccc(C(C)C)cc12` yielded an IC50 of 1100 nM.

For the compound `CC(=O)c1ccccc1-c1ccc(-c2ccc3c(c2)c(C)c(CC(C)(C)C(=O)O)n3Cc2ccc(Cl)cc2)cc1F`, half-maximal inhibition (IC50) required 6 nM.

In the case of `COc1ccccc1-c1ccc(-c2ccc3c(c2)c(C)c(CC(C)(C)C(=O)O)n3Cc2ccc(Cl)cc2)cc1F`, the midpoint of inhibition, the IC50, lay at 5 nM.

`CC(C)c1ccc2c(c1)c(C(=O)CSC(C)(C)C)c(CC(C)(C)C(=O)O)n2Cc1ccc(Cl)cc1` had an IC50 of 260 nM.

With `Cc1c(CC(C)(C)C(=O)O)n(Cc2ccc(Cl)cc2)c2ccccc12`, the IC50 is 3200 nM.

The next assay deals with T1, Arachidonate 5-lipoxygenase-activating protein (Homo sapiens, UniProt P20292).
T1 sequence (P20292 whole entry): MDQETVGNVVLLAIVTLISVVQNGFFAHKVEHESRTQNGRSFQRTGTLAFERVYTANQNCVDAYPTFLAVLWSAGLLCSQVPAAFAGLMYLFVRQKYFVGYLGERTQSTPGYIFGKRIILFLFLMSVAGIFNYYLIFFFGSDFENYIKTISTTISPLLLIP
The experiment in a line: In vitro binding affinity against FLAP (5-Lipoxygenase activation protein).
In the case of `Cc1ccccc1-c1ccc(-c2ccc3c(c2)c(C)c(CC(C)(C)C(=O)O)n3Cc2ccc(Cl)cc2)cc1F`, the IC50 is more than 1000 nM.

`Cc1c(CC(C)(C)C(=O)O)n(Cc2ccc(Cl)cc2)c2ccc(-c3ccc(-c4ccccc4)c(F)c3)cc12` had an IC50 of more than 1000 nM.

The target of the next assay is T2, Thromboxane-A synthase (Homo sapiens, UniProt P24557).
T2 sequence (P24557 whole entry): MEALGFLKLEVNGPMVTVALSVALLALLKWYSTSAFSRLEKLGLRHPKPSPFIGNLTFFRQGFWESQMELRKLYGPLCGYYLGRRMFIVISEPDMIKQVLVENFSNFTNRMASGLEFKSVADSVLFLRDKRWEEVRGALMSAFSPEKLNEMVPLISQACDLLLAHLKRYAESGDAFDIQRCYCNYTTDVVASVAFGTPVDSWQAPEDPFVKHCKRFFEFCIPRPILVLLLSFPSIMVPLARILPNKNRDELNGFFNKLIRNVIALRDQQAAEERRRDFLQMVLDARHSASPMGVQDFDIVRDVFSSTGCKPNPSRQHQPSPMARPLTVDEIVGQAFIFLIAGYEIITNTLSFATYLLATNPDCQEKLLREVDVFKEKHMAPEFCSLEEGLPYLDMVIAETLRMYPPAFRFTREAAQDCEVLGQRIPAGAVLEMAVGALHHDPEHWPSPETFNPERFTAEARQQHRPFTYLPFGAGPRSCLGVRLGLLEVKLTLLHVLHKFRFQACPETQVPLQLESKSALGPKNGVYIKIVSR
The experiment in a line: In vitro inhibition against human Thromboxane synthase.
The compound `Cc1ccccc1-c1ccc(-c2ccc3c(c2)c(C)c(CC(C)(C)C(=O)O)n3Cc2ccc(Cl)cc2)cc1F` yielded an IC50 of 950 nM.

Consider `Cc1c(CC(C)(C)C(=O)O)n(Cc2ccc(Cl)cc2)c2ccc(-c3ccc(-c4ccccc4)c(F)c3)cc12`, for which 1400 nM corresponded to half-maximal inhibition (IC50).
